From paper PMC9817006 (Journal of psychopharmacology (Oxford, England), 2022)
Where two headings read alike, the source gives them in different places.

Legend:
[1] = test system: C57BL/6J mice; β2 and α6 WT and KO mice; experiment: Conditioned place preference; assay type: in vivo
How it was run: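 Three-chamber place conditioning in β2 and α6 WT and KO mice (C57BL/6J background, 8–10/group). Day 1: 5 min confinement to the middle chamber, then 15 min free access. Test compound (0.05 mg/kg s.c.) or vehicle given over three conditioning days, sessions 4 h apart, paired chamber randomized. Day 5: drug-free 15 min test. Score = drug-paired-side time on test day minus baseline.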

[2] = target: low sensitivity α4(3)β2(2) nAChR (Homo sapiens, UniProt P17787+P43681); experiment: Two-electrode voltage clamp in Xenopus oocytes, LS α4β2; assay type: cell-based
How it was run: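 LS α4β2 nAChR (human, cRNA in Xenopus oocytes) clamped at −60 mV, 24°C, with Ringer's (pH 7.2, 1 μM atropine) at 2 ml/min. Varying test compound concentrations applied for 12 s, then 181 s washout. Peak currents and net charge normalized to same-cell 100 μM ACh controls, then adjusted to ACh maximum determined separately; at least four oocytes.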

[3] = test system: C57BL/6J mice; β2 and α6 WT and KO mice; experiment: Formalin test; assay type: in vivo
[4] = α4(3)β2(2), normalized to the maximum ACh responses
[5] = C57BL/6J mice, 0.5 mg/kg s.c., pretreatment 5, 15, 30, 60 min
[6] = α6 WT and KO mice, 0.5 mg/kg s.c., 15 min pretreatment
[7] = β2 WT mice, 0.5 mg/kg s.c., 15 min pretreatment

Chain of low sensitivity α4(3)β2(2) nAChR (P17787 26-502): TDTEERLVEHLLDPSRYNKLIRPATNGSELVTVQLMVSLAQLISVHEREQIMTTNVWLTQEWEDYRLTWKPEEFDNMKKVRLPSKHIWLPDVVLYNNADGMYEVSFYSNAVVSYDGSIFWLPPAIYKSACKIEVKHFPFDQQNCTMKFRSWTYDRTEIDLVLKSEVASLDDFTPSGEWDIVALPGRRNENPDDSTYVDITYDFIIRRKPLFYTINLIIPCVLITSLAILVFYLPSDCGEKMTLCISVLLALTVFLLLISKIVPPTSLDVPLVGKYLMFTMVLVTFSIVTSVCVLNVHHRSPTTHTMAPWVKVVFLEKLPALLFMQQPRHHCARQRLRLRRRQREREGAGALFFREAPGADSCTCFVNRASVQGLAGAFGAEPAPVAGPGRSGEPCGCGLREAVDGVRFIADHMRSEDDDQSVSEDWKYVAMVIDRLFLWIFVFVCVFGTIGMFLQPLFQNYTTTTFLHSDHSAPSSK
Chain of low sensitivity α4(3)β2(2) nAChR (P43681 29-627 limits assumed): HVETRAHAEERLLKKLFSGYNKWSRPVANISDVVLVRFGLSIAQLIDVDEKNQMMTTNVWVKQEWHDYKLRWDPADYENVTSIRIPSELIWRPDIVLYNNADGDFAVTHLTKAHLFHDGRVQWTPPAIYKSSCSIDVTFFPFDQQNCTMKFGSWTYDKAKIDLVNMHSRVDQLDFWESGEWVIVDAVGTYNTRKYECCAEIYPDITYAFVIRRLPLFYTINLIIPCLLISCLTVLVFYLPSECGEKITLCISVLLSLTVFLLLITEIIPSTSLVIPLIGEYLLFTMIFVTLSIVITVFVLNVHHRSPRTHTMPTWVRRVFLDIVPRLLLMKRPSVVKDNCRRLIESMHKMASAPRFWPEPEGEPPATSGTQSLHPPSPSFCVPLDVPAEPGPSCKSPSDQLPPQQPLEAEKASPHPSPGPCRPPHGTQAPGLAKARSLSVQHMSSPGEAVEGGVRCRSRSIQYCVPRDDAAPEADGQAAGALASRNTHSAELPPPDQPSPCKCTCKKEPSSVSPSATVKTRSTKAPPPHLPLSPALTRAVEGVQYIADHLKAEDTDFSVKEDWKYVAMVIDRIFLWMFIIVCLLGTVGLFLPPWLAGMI
Chain of low sensitivity α4(3)β2(2) nAChR (P43681 29-627 limits assumed): as above

What does the source list for `Ic1cncc(OC[C@@H]2CCN2)c1` [5IA, 5-Iodo-A-85380]?
Conditioned place preference, dose-response (in words) ([1]; C57BL/6J mice, 0.01, 0.05, 0.1, 0.5 or 1 mg/kg s.c.): significant 5IA induced-CPP at 0.05 and 0.1 mg/kg, but not at 0.01, 0.5, and 1 mg/kg; Conditioned place preference, α6 WT vs KO (in words) ([1]; α6 WT and KO mice, 0.05 mg/kg s.c.): no significant difference in 5IA-induced CPP between α6 WT and KO mice; Conditioned place preference (in words) ([1]; β2 KO mice, 0.05 mg/kg s.c.): significantly abolished in β2 KO mice; Conditioned place preference (in words) ([1]; β2 WT mice, 0.05 mg/kg s.c.): significant CPP in comparison to their vehicle counterparts; Efficacy (in words) ([2]; low sensitivity α4(3)β2(2)): very low efficacy; EC50 ([2]; read-out: Net Charge EC50, α4(3)β2(2)): 25 ± 14 nM; EC50 ([2]; read-out: Peak Currents EC50, α4(3)β2(2)): 37 ± 6.3 nM; Net Charge Imax [2, 4]: 0.22 ± 0.04; Peak Currents Imax [2, 4]: 0.22 ± 0.1; Paw licking, formalin test phase I, time course (in words) [3, 5]: significant effects of 5IA treatment at 5, 15, 30, and 60 min in phase I; Paw licking, formalin test phase II, time course (in words) [3, 5]: significant differences observed at only 5 and 15 minutes; Paw licking, formalin test, dose-response (in words) ([3]; C57BL/6J mice, 0.01, 0.1, 0.5 mg/kg s.c., 15 min pretreatment, vs vehicle): significant attenuation of paw licking responses at 0.1 and 0.5 mg/kg; Paw licking, formalin test phase I (in words) [3, 6]: completely blocked the paw licking behavior in both α6 WT and KO mice in phase I; Paw licking, formalin test phase II (in words) [3, 6]: only partially inhibited it in phase II; Paw licking, formalin test phase I (in words) [3, 7]: significantly attenuated paw licking time in phase I; Paw licking, formalin test phase II (in words) [3, 7]: partially decreased paw licking time in phase II
